Consider 14 compounds from ChEMBL document CHEMBL3217531, “Potential Drug Abuse Therapeutics Derived from the Hallucinogenic Natural Product Salvinorin A” (Medchemcomm, 2011).

The target of assay [1] is T1, Kappa-type opioid receptor (Homo sapiens, UniProt P41145). In words: Agonist activity at human kappa opioid receptor expressed in CHO cell membrane assessed as [35S]GTPgammaS binding after 3 hrs by liquid scintillation counting analysis. It counts as functional, cell membranes.
For assay [2], the target named is T1, Kappa-type opioid receptor. In words: Agonist activity at human kappa opioid receptor expressed in CHO cell membrane assessed as [35S]GTPgammaS binding after 3 hrs by liquid scintillation counting analysis relative to (-)-U50488H. It counts as functional, cell membranes.
Assay [3] addresses T1, Kappa-type opioid receptor. In words: Displacement of [3H]U69593 from human kappa opioid receptor expressed in CHO cell membrane after 2 hrs by scintillation counting analysis. Type of assay: cell membranes.
In assay [4] the target is Delta-type opioid receptor (Homo sapiens, UniProt P41143). In words: Displacement of [3H]DADLE from human delta opioid receptor expressed in CHO cell membrane after 2 hrs by liquid scintillation counting analysis. It counts as cell membranes. (Displacement assays read how much labelled ligand stays bound in the presence of the test substance.)
Another assay concerns the target Mu-type opioid receptor (Homo sapiens, UniProt P35372). In words: Displacement of [3H]DAMGO from human mu opioid receptor expressed in CHO cell membrane after 2 hrs by liquid scintillation counting analysis. Type of assay: cell membranes.
The subject of a further assay is Rattus norvegicus. Nature of the assay: Antiaddiction activity in rat assessed as reduction in cocaine-induced drug seeking activity at 1 mg/kg, ip treated for 5 to 10 mins prior to priming injection of cocaine measured for 2 hrs. It counts as functional, organism-based. More on the design: dose 1 mg/kg. In short, it runs like this: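 Rats trained on FR5 cocaine self-administration (0.5 mg kg⁻¹/infusion, paired light cue, 2 h sessions). Extinction with sterile heparinized saline until active lever responses <20 per 2 h session. Next day, IP vehicle (75% DMSO) or test dose 5–10 min before IP cocaine prime (20 mg kg⁻¹). Active lever responding recorded for 2 h. N = 6 at 1 mg kg⁻¹; mean ±SEM.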

The target of assay [5] is T1, Kappa-type opioid receptor. In words: Agonist activity at human kappa opioid receptor expressed in CHO cell membrane by [35S]GTPgammaS binding assay. Type of assay: functional, cell membranes. On the technique in general: GTPγS resists hydrolysis and so accumulates on activated G proteins.

pEC50, pKi: −log10 of the molar value. The source made the active and inactive calls. The rule behind the calls is not given here. A value given as a limit tells only on which side of the number the result lay.

What is called Emax is the size of the effect at its maximum, as opposed to the concentration needed. A word on the pKi: it is the Ki on a negative log10 scale, so that one unit is a factor of ten. High values mean a small Ki, low ones a large Ki. One may read the pEC50 as −log10 of the EC50, conventionally taken in molar units. A lower pEC50 goes with a large EC50.

Chain of Mu-type opioid receptor (P35372 whole entry, the tested form may be a part): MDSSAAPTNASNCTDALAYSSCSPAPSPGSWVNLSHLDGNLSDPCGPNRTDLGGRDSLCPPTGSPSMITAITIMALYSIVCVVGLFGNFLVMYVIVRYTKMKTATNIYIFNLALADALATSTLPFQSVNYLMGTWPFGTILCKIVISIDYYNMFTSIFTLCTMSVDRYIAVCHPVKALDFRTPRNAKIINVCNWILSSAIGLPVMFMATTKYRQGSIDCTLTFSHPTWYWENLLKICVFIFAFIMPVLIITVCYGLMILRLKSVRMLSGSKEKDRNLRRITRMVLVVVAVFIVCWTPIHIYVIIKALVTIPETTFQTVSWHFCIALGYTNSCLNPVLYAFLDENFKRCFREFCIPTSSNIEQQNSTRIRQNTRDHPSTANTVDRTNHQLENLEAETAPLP
Chain of Delta-type opioid receptor (P41143 whole entry): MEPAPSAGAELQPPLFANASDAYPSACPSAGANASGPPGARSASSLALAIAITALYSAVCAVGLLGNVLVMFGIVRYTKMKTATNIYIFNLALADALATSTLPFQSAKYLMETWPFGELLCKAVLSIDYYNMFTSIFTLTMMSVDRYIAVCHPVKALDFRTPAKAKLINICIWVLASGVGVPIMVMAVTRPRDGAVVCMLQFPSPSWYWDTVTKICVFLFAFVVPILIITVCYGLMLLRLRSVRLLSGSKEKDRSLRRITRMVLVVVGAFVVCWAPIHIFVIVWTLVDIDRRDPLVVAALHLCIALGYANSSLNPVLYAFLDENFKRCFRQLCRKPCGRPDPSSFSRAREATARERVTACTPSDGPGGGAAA
T1 sequence (P41145 whole entry): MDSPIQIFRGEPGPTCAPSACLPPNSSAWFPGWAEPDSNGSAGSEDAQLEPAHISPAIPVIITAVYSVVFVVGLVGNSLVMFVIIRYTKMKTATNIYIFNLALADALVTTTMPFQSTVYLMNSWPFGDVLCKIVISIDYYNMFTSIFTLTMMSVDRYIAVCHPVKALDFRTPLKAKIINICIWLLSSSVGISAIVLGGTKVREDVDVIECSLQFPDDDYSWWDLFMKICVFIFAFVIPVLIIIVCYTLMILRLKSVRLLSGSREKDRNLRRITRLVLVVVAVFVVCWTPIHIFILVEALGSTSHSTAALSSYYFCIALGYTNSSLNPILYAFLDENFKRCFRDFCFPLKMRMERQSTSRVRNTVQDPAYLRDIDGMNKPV

For the compound `COC(=O)[C@@H]1C[C@H](OC(C)=O)C(=O)[C@H]2[C@@]1(C)CC[C@H]1C(=O)O[C@H](C(=O)N3CCCCC3)C[C@]21C`, the ED50 in assay [1] was 5110 nM. The Emax in assay [2] amounted to 85%. In assay [3] (cho), the pKi was 6.85.

On to `COCO[C@H]1C[C@@H](C(=O)OC)[C@]2(C)CC[C@H]3C(=O)O[C@H](C(=O)N4CCCCC4)C[C@]3(C)[C@H]2C1=O`, for which the pKi is under 5.52 in assay [4], under 5.52 on Mu-type opioid receptor and 7.23 in assay [3]. The Emax in assay [2] amounted to 113%.

`CCO[C@@H](C)O[C@H]1C[C@@H](C(=O)OC)[C@]2(C)CC[C@H]3C(=O)O[C@H](c4ccoc4)C[C@]3(C)[C@H]2C1=O`: the values for the pKi (in assay [4]; on Mu-type opioid receptor) were under 5.30 and 6.11, respectively.

For `CCOC(=O)O[C@H]1C[C@@H](C(=O)OC)[C@]2(C)CC[C@H]3C(=O)O[C@H](c4ccoc4)C[C@]3(C)[C@H]2C1=O`, the pKi in assay [4] was under 5.00; at Mu-type opioid receptor it was under 5.00; in assay [3], 6.77.

For `COC(=O)[C@@H]1C[C@H](O[C@H]2CCCO2)C(=O)[C@H]2[C@@]1(C)CC[C@H]1C(=O)O[C@H](c3ccoc3)C[C@]21C`, the ED50 in assay [1] came out at 690 nM. Also, the values for the pKi (in assay [4]; on Mu-type opioid receptor; in assay [3]) were under 5.00, under 5.00 and 7.09, respectively. Moreover, the Emax in assay [2] was 103%.

Consider `COC(=O)[C@@H]1C[C@H](OC=O)C(=O)[C@H]2[C@@]1(C)CC[C@H]1C(=O)O[C@H](c3ccoc3)C[C@]21C`, for which the pKi in assay [4] was under 5.00; on Mu-type opioid receptor, under 5.00; in assay [3], 7.39.

As to `CCO[C@H](CBr)O[C@H]1C[C@@H](C(=O)OC)[C@]2(C)CC[C@H]3C(=O)O[C@H](c4ccoc4)C[C@]3(C)[C@H]2C1=O`, the pKi in assay [4] is under 5.30; at Mu-type opioid receptor it was 5.45; in assay [3], 5.13.

On to `CCO[C@H](C)O[C@H]1C[C@@H](C(=O)OC)[C@]2(C)CC[C@H]3C(=O)O[C@H](c4ccoc4)C[C@]3(C)[C@H]2C1=O`, for which the negative logarithm of the Ki (pKi) was under 5.30 in assay [4] and under 5.24 at Mu-type opioid receptor.

As for `CCOCO[C@H]1C[C@@H](C(=O)OC)[C@]2(C)CC[C@H]3C(=O)O[C@H](c4ccoc4)C[C@]3(C)[C@H]2C1=O` [SALVINORIN B ETHOXYMETHYL ETHER], the negative-log Ki (pKi) is 5.99 in assay [4], 7.39 at Mu-type opioid receptor and 8.50 in assay [3]. For the same compound, the Emax in assay [2] worked out at 127%.

In the case of `COC(=O)[C@@H]1C[C@H](O[C@@H]2CCCCO2)C(=O)[C@H]2[C@@]1(C)CC[C@H]1C(=O)O[C@H](c3ccoc3)C[C@]21C`, the pKi is under 5.00 in assay [4], under 5.00 at Mu-type opioid receptor and 8.21 in assay [3]. Besides, the Emax in assay [2] is 109%. Further, the outcome with Rattus norvegicus was Active.

`COC(=O)[C@@H]1C[C@H](O[C@H]2CCCCO2)C(=O)[C@H]2[C@@]1(C)CC[C@H]1C(=O)O[C@H](c3ccoc3)C[C@]21C`: the pKi in assay [4] was under 5.00; at Mu-type opioid receptor, under 5.00; in assay [3], 6.52.

As for `CCO[C@@H](CBr)O[C@H]1C[C@@H](C(=O)OC)[C@]2(C)CC[C@H]3C(=O)O[C@H](c4ccoc4)C[C@]3(C)[C@H]2C1=O`, the pKi in assay [4] is under 5.30; at Mu-type opioid receptor, under 5.52; in assay [3] it was 5.28.

Take `CCNC(=O)O[C@H]1C[C@@H](C(=O)OC)[C@]2(C)CC[C@H]3C(=O)O[C@H](c4ccoc4)C[C@]3(C)[C@H]2C1=O`: the pKi in assay [4] is under 5.00; at Mu-type opioid receptor, 5.81; in assay [3], under 5.00. Further, in assay [5], the pEC50 was under 6.00.

For the compound `COC(=O)[C@@H]1C[C@H](O[C@@H]2CCCO2)C(=O)[C@H]2[C@@]1(C)CC[C@H]1C(=O)O[C@H](c3ccoc3)C[C@]21C`, the ED50 in assay [1] was 1220 nM. Moreover, the pKi in assay [4] is under 5.00; on Mu-type opioid receptor it was under 5.00; in assay [3], 7.12. Also, in assay [2], the Emax was determined as 112%.
